According to ChEMBL document CHEMBL4138156, “Indole and Benzimidazole Bichalcophenes: Synthesis, DNA Binding and Antiparasitic Activity” (Eur J Med Chem, 2018):
Activity calls are given as the source filed them. The rule behind the calls is not given here.

Tests used:
[1] = tested on: Poly(dA-dT)oligonucleotide; assay: Binding affinity to poly(dA-dT)n DNA (unknown origin) assessed as change in melting temperature at 0.3 molar ratio of compound:DNA by spectrophotometric analysis; format: nucleic-acid assay
In short: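 UV thermal melting of poly(dA-dT) in CAC 10 buffer (10 mM cacodylic acid, 1 mM EDTA, 100 mM NaCl, NaOH to pH 7.0) was run in 1 cm quartz cuvettes, ramping at 0.5 °C/min. DNA concentration was set from A260, with 0.3 mol compound per mol DNA and DNA alone as control. ΔTm was taken from the peak of the first-derivative (dA/dT) curves.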

[2] = Binding affinity to poly(dA).poly(dT) DNA minor groove (unknown origin) assessed as positive induced CD signal at DNA:compound molar ratio of 20:2 to 20:10 by CD spectra analysis; format: nucleic-acid assay
In short: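 Poly(dA).poly(dT) at 20 μM was titrated with compound at 25 °C in 10 mM MES, 100 mM NaCl, 1 mM EDTA, pH 7.4. CD spectra were recorded at different compound-to-DNA ratios.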

[3] = tested on: Trypanosoma brucei rhodesiense; assay: Antiprotozoal activity against bloodstream forms of Trypanosoma brucei rhodesiense STIB900 infected in NMR1 mouse at 5 mg/kg, ip administered daily for 4 consecutive days starting from day 3 to 6 post infection; format: functional
In short: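 STIB900 acute-stage mouse infection model for T. b. rhodesiense (mimics acute African sleeping sickness). Dosing was 4 × 5 mg/kg i.p. The outcome was scored as cure of infected mice.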

[4] = Selectivity index, ratio of IC50 for rat L6 cells to IC50 for Plasmodium falciparum K1 infected in human erythrocytes; format: toxicity, cell-based; settings: read-out: Ratio IC50
In short: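 Ratio of IC50 in cultured L6 rat myoblast cells (cytotoxicity) to IC50 in an in vitro viability assay against chloroquine-resistant P. falciparum strain K1. P. falciparum IC50 values are the average of duplicate determinations.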

Row | Activity [2] | Structure (SMILES) | ΔTm [1] [°C] | Activity [3] | selectivity ratio [4]
1 | Active | N=C(N)c1ccc2nc(-c3ccc(-c4ccc(C(=N)N)s4)s3)[nH]c2c1 | > 30 |  | 
2 |  | N=C(N)c1ccc2cc(-c3ccc(-c4ccc(C(=N)N)s4)o3)[nH]c2c1 | > 30 | inactive | 
3 | Active | N=C(N)c1ccc2nc(-c3ccc(-c4ccc(C(=N)N)s4)o3)[nH]c2c1 |  |  | 
4 | Active | N=C(N)c1ccc2nc(-c3ccc(-c4ccc(C(=N)N)o4)o3)[nH]c2c1 |  |  | 

Row | Structure (SMILES) | Activity [2] | ΔTm [1] [°C] | Activity [3] | selectivity ratio [4]
5 | N=C(N)c1ccc2cc(-c3ccc(-c4ccc(C(=N)N)s4)s3)[nH]c2c1 | Active | > 30 | inactive | 
6 | N=C(N)c1ccc2cc(-c3ccc(-c4ccc(C(=N)N)o4)o3)[nH]c2c1 | Active |  | inactive | 1000
